Screens from PubChem.
TPT1 inh: blocks Candida albicans tRNA 2'-phosphotransferase; recombinant caTPT1, FP RNA substrate dephosphorylation; inhibition, % at 5 µM; 300,000 tested, 0.81% active; AID 1962;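 active = inhibition above the mean of all tested compounds plus 3 SD, set per screening campaign, cut at about 24% in these data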;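 also: plate controls were DMSO alone for no effect and ferristatin control at 100 nM for full effect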
CSN inh: CSN deneddylation inhibition. 360,000 tested, 0.38% active. inhibition, % at 12.5 µM. Q92905. Purified CSN, SCF-Nedd8-OG deneddylation, fluorescence polarization;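 active = pattern-corrected inhibition above about 35%, with an unprinted fluorescence ratio check between 0.5 and 1.5, limit read from the data, passing the limit was not always enough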;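 also: 0% = enzyme with substrate and 100% = substrate without enzyme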
Target sequence (Q92905 whole entry, looked up, one chain of several): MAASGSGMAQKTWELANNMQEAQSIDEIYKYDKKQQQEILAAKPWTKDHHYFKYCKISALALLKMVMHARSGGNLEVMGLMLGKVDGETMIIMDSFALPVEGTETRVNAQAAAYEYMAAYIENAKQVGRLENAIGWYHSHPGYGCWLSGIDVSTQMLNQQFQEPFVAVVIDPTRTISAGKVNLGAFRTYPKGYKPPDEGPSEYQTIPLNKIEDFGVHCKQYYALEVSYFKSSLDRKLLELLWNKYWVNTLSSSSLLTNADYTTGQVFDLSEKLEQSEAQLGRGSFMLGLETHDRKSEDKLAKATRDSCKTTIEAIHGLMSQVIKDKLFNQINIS
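Test system: purified human Csn5 enzyme expressed in HEK293T cells. Amount: 0.24 nM enzyme. Reagent: SCFSkp2-Nedd8OG substrate at 10 nM final. Schedule: 90 min incubation of compound, enzyme and substrate at room temperature. Detection: fluorescence polarization. Read-out: % inhibition of substrate cleavage by Csn5.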
Rpn11 block: blocks the human proteasome subunit Rpn11. human 26S proteasome, Ub4-pepOG fluorescence polarization; 20S core pre-blocked with epoxomicin. inhibition, % at 20 µM. 360,000 tested, 0.59% active;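 active = inhibition at 20 µM, scaled to each plate's controls, above about 33%, limit read from the data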
HNF4A DNA FP: change in binding of human HNF4 alpha to DNA. HNF4a-FITC DNA binding, fluorescence polarization, 1 h. AID 1224865. P41235. activity change, % at 10 µM. 360,000 tested, 0.3% active; in the data active = activity change above about 30%, passing the limit was not always enough
TPT1 inh confirm: TPT1 (C. albicans) inhibition, confirmation; 2,400 tested, 74% active; inhibition, % at 5 µM; AID 2149; recombinant caTPT1, fluorescence polarization, RNase T1 coupled; shares compounds with TPT1 inh;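 active = inhibition above the primary screen limit, the mean inhibition of all tested compounds plus 3 SD, cut at about 25% in these data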
RNase T1 inh: blocks Aspergillus oryzae RNase T1, a TPT1 counter-screen. inhibition, % at 5 µM. AID 2153. RNase T1 cleavage, fluorescence polarization, 1536-well. shares compounds with TPT1 inh. 2,400 tested, 83% active;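 active = inhibition above the solvent-only control well mean plus 3 SD, limit set per screening run, cut at about 23% in these data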;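 also: plate controls were DMSO wells with enzyme for no effect and wells without RNase T1 for full effect; inhibitors block cleavage so intact labeled substrate keeps polarization high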
Target sequence (P00651 whole entry, looked up): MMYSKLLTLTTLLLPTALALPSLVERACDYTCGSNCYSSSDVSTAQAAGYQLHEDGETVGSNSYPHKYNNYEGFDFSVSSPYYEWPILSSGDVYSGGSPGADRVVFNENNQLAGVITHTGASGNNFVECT
Rpn11 inh conf: Rpn11 inhibition confirmation, single concentration | shares compounds with Rpn11 block | purified human 26S proteasome, Ub4-pepOG fluorescence polarization; proteasome pretreated with epoxomicin | inhibition, % at 20 µM | 1,900 tested, 29% active | AID 602318
MMP-2 counter-1: blocks human MMP-2, flagging nonselective RPN11 hits | shares compounds with Rpn11 block | recombinant MMP-2, FRET peptide cleavage fluorescence | inhibition, % at 20 µM | 1,900 tested, 4% active | AID 602330;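 also: human MMP-2 activated beforehand with APMA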
Thrombin inh: counter-screen for RPN11 inhibitors: inhibition of bovine thrombin. 1,900 tested, 13% active. inhibition, % at 20 µM. bovine thrombin cleavage of Ub4-pepOG, fluorescence polarization. AID 602333. shares compounds with Rpn11 block;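 active = mean inhibition at least 40% at 20 µM, or signal 3 deviations below plate average, so some actives read negative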;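 also: plate controls were thrombin with DMSO for no effect and buffer wells lacking thrombin for full effect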
CSN deneddyl val: Csn5 (human) deneddylation inhibition, single-concentration validation | inhibition, % at 16.6 µM | Csn5 deneddylation of SCF-Nedd8OG, fluorescence polarization, 90 min | 540 tested, 62% active | shares compounds with CSN inh; in the data active = inhibition above about 50%;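 also: 0% = DMSO with enzyme and 100% = no enzyme wells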
MMP-2 counter-2: MMP-2 (human) inhibition, counter-screen for CSN hits | AID 720655 | inhibition, % at 16.6 µM | 540 tested, 33% active | shares compounds with CSN inh | recombinant MMP-2, FRET substrate fluorescence, 60 min;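 active = corrected plate-normalized z-score of 5 or more, or -5 or less, or inhibition of 15% or more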;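 also: plate controls were DMSO wells with enzyme for no effect and buffer wells lacking MMP-2 for full effect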
Thrombin cntr: blocks bovine thrombin in a CSN deneddylation counter-screen; shares compounds with CSN inh; bovine thrombin cleavage of Ub4-pepOG, fluorescence polarization; inhibition, % at 16.6 µM; 540 tested, 49% active; AID 720656;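 active = inhibition at or above a set limit, with a fluorescence interference ratio between 0.5 and a set maximum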
Active calls of the source: *; · = no result shown. Most compounds without a hit are left out; they make up all but 1.5% or so of the library. Rule as the data show it, unless noted: active = inhibition above about 40%; inactive = the rest.

SMILES	TPT1 inh	CSN inh	Rpn11 block	HNF4A DNA FP	TPT1 inh confirm	RNase T1 inh	CSN deneddyl val	MMP-2 counter-2	Thrombin cntr	others
CC1(C)CSC(=NCc2ccccc2)N1	-0.6	0.7	-4.4	7.0	·	·	·	·	·
Cc1cccc(N2C(=O)NC(=O)/C(=C\C=C\c3ccco3)C2=O)c1	24.6*	50.5*	31.3	4.9	30.5*	47.8*	83.6*	8.0	9.1
CN1C(=O)C(=Cc2coc3ccccc3c2=O)C(=O)N(C)C1=O	16.8	-0.8	14.5	0.2	·	·	·	·	·
Cc1cc(C=O)c(C)n1C(C)C	-3.0	-2.5	2.0	0.5	·	·	·	·	·
Cc1ccc(N2C(=O)NC(=O)/C(=C\C=C\c3ccco3)C2=O)cc1C	37.7*	68.9*	32.0	1.2	51.3*	69.6*	68.1*	5.9	12.2
CN1C(=O)NC(=O)/C(=C\C=C\c2ccccc2[N+](=O)[O-])C1=O	-5.4	·	·	·	·	·	·	·	·
COc1cc(C(=S)N2CCOCC2)cc(OC)c1OC(=O)Cc1ccccc1	0.3	3.0	-5.1	-5.0	·	·	·	·	·
Cc1cccc(C)c1OP(N)(=O)OCC(F)(F)F (configuration not stated)	-2.5	7.2	-8.9	-0.2	·	·	·	·	·
Cc1cc(C=C2C(=O)N(C)C(=S)N(C)C2=O)c(C)n1C1CCCCC1	24.5*	49.1*	49.5*	20.3	27.6*	39.1*	112.5*	1.4	2.7	Rpn11 inh conf=-2.1;MMP-2 counter-1=-27.1;Thrombin inh=14.3
Cc1ccc(/C=C2\C(=O)NC(=S)N(c3cccc(F)c3)C2=O)o1	40.8*	44.7*	·	20.8	45.8*	57.1*	64.8*	35.0*	54.4*
CN1C(=O)/C(=C\c2ccc(N3CCCCCC3)cc2)C(=O)NC1=S	7.2	12.3	26.7	10.3	·	·	·	·	·
COC(=O)C1=C(c2ccccc2)C[C@@H]2CC[C@H]1N2C(=O)NCCS(C)=O (some centres not stated)	-1.8	0.2	-5.3	2.5	·	·	·	·	·
O=C1NC(=O)N(c2ccc3c(c2)OCO3)C(=O)/C1=C/c1ccc(N2CCCC2)o1	128.1*	41.9*	·	143.0	142.5*	140.2*	123.9*	-14.1	83.0*
CC(C)(C)c1ccc(O)c(N=Cc2c(O)ccc3ccccc23)c1	134.9*	56.5*	·	76.0	137.8*	131.2*	66.6*	-18.9	60.8*
Cc1ccc(/C=C2\C(=O)NC(=O)N(CCc3ccc(F)cc3)C2=O)o1	20.0	5.3	14.7	-0.1	·	·	·	·	·
CC1(C)OC(c2ccccc2)=C/C(=C/C=C2C(=O)NC(=O)NC2=O)O1	113.5*	96.0*	·	184.2	106.7*	106.2*	195.4*	-3.9	-7.7
COC(=O)C1=C(c2cc3ccccc3s2)C[C@@H]2CC[C@H]1N2C(=O)N1CCCCC1	0.3	-0.9	3.9	3.4	·	·	·	·	·
CCN1C(=O)C(=Cc2ccc(N3CCOCC3)o2)C(=O)N(CC)C1=S	111.9*	105.9*	·	48.0*	146.3*	136.8*	62.4*	-23.6	69.3*
CC1N=C(c2ccccc2)c2cc(Br)ccc2NC1=O (configuration not stated)	-1.8	1.9	3.9	-3.5	·	·	·	·	·
